# ChEMBL document CHEMBL3875213, “Quinolines: Microwave-assisted synthesis and their antifungal, anticancer and radical scavenger properties” (Bioorg Med Chem, 2017)
# Active and inactive are the calls of the source. The rule behind the calls is not given here.
# System: not listed separately
# Experiment: Antifungal activity against Cryptococcus neoformans ATCC 32264 incubated for 48 hrs under dark condition by broth microdilution assay
# Format: functional
# Conditions: not given
# Summary of the method: (§1)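 Broth microdilution per CLSI M27-A3 in RPMI-1640. Inocula adjusted to 1-5 x 10^3 CFU/mL. Stocks in DMSO (≤1%), final 3.9-250.0 µg/mL. Incubated 48 h at 30 °C in a moist, dark chamber, read at OD 405. % inhibition computed from growth and sterility control wells, run in triplicate. MIC80/MIC50 taken from four-parameter logistic concentration-response curves; amphotericin B as positive control.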
MIC50,MIC80,Structure (SMILES)
> 250 µg/mL,> 250 µg/mL,N#Cc1ccc(-c2cc(-c3ccccc3)c3cc(Br)ccc3n2)cc1
31.2 µg/mL,250 µg/mL,c1ccc(-c2cc(-c3ccccc3)c3c4c(ccc3n2)OCO4)cc1
62.5 µg/mL,250 µg/mL,Oc1ccc(-c2cc(-c3ccccc3)c3cc(Br)ccc3n2)cc1

# System: not listed separately
# Experiment: Antiproliferative activity against human CCD-19Lu cells after 24 hrs by MTT assay
# Format: cell-based
# Conditions: not given
# Summary of the method: (§2)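 Cells grown in medium with 10% foetal bovine serum and 1% L-glutamine at 37 °C, 5% CO2, seeded at 1 x 10^5 cells/well. Exposed to compound at 1.0-1,000 µg/mL for 24 h. MTT added, absorbance read at 540 nm 3 h later. IC50 obtained by non-linear regression of viability data.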
row,Structure (SMILES),IC50
1,c1ccc(-c2cc(-c3ccccc3)c3c4c(ccc3n2)OCO4)cc1,354 µM
2,Oc1ccc(-c2cc(-c3ccccc3)c3cc(Br)ccc3n2)cc1,104 µM

# System: Candida albicans
# Experiment: Growth inhibition of Candida albicans ATCC 10231 at 250 ug/ml incubated for 48 hrs under dark condition by broth microdilution assay relative to amphotericin B
# Format: functional
# Conditions: ATCC 10231, 48 h, read-out: GI
# Summary of the method: (§3)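 Yeast broth microdilution (CLSI M27-A3), RPMI-1640, inoculum 1-5 x 10^3 CFU/mL, DMSO ≤1%, 48 h at 30 °C in a moist, dark chamber. […]. Triplicate; amphotericin B as positive control.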
row,Structure (SMILES),inhibition of growth at 250 µg/mL
1,N#Cc1ccc(-c2cc(-c3ccccc3)c3cc(Br)ccc3n2)cc1,5.75%
2,c1ccc(-c2cc(-c3ccccc3)c3c4c(ccc3n2)OCO4)cc1,24.2%
3,Oc1ccc(-c2cc(-c3ccccc3)c3cc(Br)ccc3n2)cc1,45.8%

# System: not listed separately
# Experiment: Antiproliferative activity against human NCI-H226 cells harboring TP53 mutant after 24 hrs by MTT assay
# Format: functional, cell-based
# Conditions: NCI-H226, 24 h
# Summary of the method: as §2
row,Structure (SMILES),IC50
1,c1ccc(-c2cc(-c3ccccc3)c3c4c(ccc3n2)OCO4)cc1,40 µM
2,Oc1ccc(-c2cc(-c3ccccc3)c3cc(Br)ccc3n2)cc1,8 µM

# System: Candida albicans
# Experiment: Growth inhibition of Candida albicans ATCC 10231 at 3.9 ug/ml incubated for 48 hrs under dark condition by broth microdilution assay relative to amphotericin B
# Format: functional
# Conditions: ATCC 10231, 48 h, read-out: GI
# Summary of the method: as §3
row,Structure (SMILES),inhibition of growth at 3.9 µg/mL
1,N#Cc1ccc(-c2cc(-c3ccccc3)c3cc(Br)ccc3n2)cc1,0%
2,c1ccc(-c2cc(-c3ccccc3)c3c4c(ccc3n2)OCO4)cc1,0%
3,Oc1ccc(-c2cc(-c3ccccc3)c3cc(Br)ccc3n2)cc1,2.41%

# System: not listed separately
# Experiment: Antiproliferative activity against human Hep2C cells after 24 hrs by MTT assay
# Format: functional, cell-based
# Conditions: not given
# Summary of the method: as §2
row,Structure (SMILES),IC50
1,N#Cc1ccc(-c2cc(-c3ccccc3)c3cc(Br)ccc3n2)cc1,98.8 µM
2,c1ccc(-c2cc(-c3ccccc3)c3c4c(ccc3n2)OCO4)cc1,951 µM
3,Oc1ccc(-c2cc(-c3ccccc3)c3cc(Br)ccc3n2)cc1,105 µM

# System: Candida albicans
# Experiment: Growth inhibition of Candida albicans ATCC 10231 at 7.81 ug/ml incubated for 48 hrs under dark condition by broth microdilution assay relative to amphotericin B
# Format: functional
# Conditions: ATCC 10231, 48 h, read-out: GI
# Summary of the method: as §3
row,Structure (SMILES),inhibition of growth at 7.81 µg/mL
1,N#Cc1ccc(-c2cc(-c3ccccc3)c3cc(Br)ccc3n2)cc1,0%
2,c1ccc(-c2cc(-c3ccccc3)c3c4c(ccc3n2)OCO4)cc1,0%
3,Oc1ccc(-c2cc(-c3ccccc3)c3cc(Br)ccc3n2)cc1,3.56%

# System: NCI-H226
# Experiment: Selectivity index, ratio of IC50 for human CCD-19Lu cells to IC50 for human NCI-H226 cells
# Format: functional
# Conditions: not given
# Summary of the method: (§4)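 Selectivity index equals IC50 in non-tumour CCD 19-Lu lung fibroblasts divided by IC50 in the tumour line. Both IC50s come from the 24 h MTT assay (read at 540 nm) over 1.0-1,000 µg/mL.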
row,Structure (SMILES),Ratio IC50
1,c1ccc(-c2cc(-c3ccccc3)c3c4c(ccc3n2)OCO4)cc1,8
2,Oc1ccc(-c2cc(-c3ccccc3)c3cc(Br)ccc3n2)cc1,13

# System: Candida albicans
# Experiment: Growth inhibition of Candida albicans ATCC 10231 at 31.25 ug/ml incubated for 48 hrs under dark condition by broth microdilution assay relative to amphotericin B
# Format: functional
# Conditions: ATCC 10231, 48 h, read-out: GI
# Summary of the method: as §3
row,Structure (SMILES),inhibition of growth at 31.25 µg/mL
1,N#Cc1ccc(-c2cc(-c3ccccc3)c3cc(Br)ccc3n2)cc1,2.44%
2,c1ccc(-c2cc(-c3ccccc3)c3c4c(ccc3n2)OCO4)cc1,5.74%
3,Oc1ccc(-c2cc(-c3ccccc3)c3cc(Br)ccc3n2)cc1,6.17%

# System: Candida albicans
# Experiment: Antifungal activity against Candida albicans ATCC 10231 incubated for 48 hrs under dark condition by broth microdilution assay
# Format: functional
# Conditions: ATCC 10231, 48 h
# Summary of the method: as §1
MIC50,MIC80,Structure (SMILES)
> 250 µg/mL,> 250 µg/mL,N#Cc1ccc(-c2cc(-c3ccccc3)c3cc(Br)ccc3n2)cc1
> 250 µg/mL,> 250 µg/mL,c1ccc(-c2cc(-c3ccccc3)c3c4c(ccc3n2)OCO4)cc1
62.5 µg/mL,125 µg/mL,Oc1ccc(-c2cc(-c3ccccc3)c3cc(Br)ccc3n2)cc1

# System: Candida albicans
# Experiment: Growth inhibition of Candida albicans ATCC 10231 at 125 ug/ml incubated for 48 hrs under dark condition by broth microdilution assay relative to amphotericin B
# Format: functional
# Conditions: ATCC 10231, 48 h, read-out: GI
# Summary of the method: as §3
row,Structure (SMILES),inhibition of growth at 125 µg/mL
1,N#Cc1ccc(-c2cc(-c3ccccc3)c3cc(Br)ccc3n2)cc1,4.86%
2,c1ccc(-c2cc(-c3ccccc3)c3c4c(ccc3n2)OCO4)cc1,13.5%
3,Oc1ccc(-c2cc(-c3ccccc3)c3cc(Br)ccc3n2)cc1,21.2%

# System: Candida albicans
# Experiment: Growth inhibition of Candida albicans ATCC 10231 at 15.62 ug/ml incubated for 48 hrs under dark condition by broth microdilution assay relative to amphotericin B
# Format: functional
# Conditions: ATCC 10231, 48 h, read-out: GI
# Summary of the method: as §3
row,Structure (SMILES),inhibition of growth at 15.62 µg/mL
1,N#Cc1ccc(-c2cc(-c3ccccc3)c3cc(Br)ccc3n2)cc1,0%
2,c1ccc(-c2cc(-c3ccccc3)c3c4c(ccc3n2)OCO4)cc1,3.62%
3,Oc1ccc(-c2cc(-c3ccccc3)c3cc(Br)ccc3n2)cc1,4.5%

# System: not listed separately
# Experiment: Selectivity index, ratio of IC50 for human CCD-19Lu cells to IC50 for human Hep2C cells
# Format: functional
# Conditions: not given
# Summary of the method: as §4
row,Structure (SMILES),Ratio IC50
1,c1ccc(-c2cc(-c3ccccc3)c3c4c(ccc3n2)OCO4)cc1,0
2,Oc1ccc(-c2cc(-c3ccccc3)c3cc(Br)ccc3n2)cc1,0

# System: not listed separately
# Experiment: Antioxidant activity assessed as fluorescent light-induced superoxide anion scavenging activity at 160 uM incubated for 10 mins by nitroblue tetrazolium dye based assay
# Format: functional
# Conditions: not given
# Summary of the method: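 Superoxide generated photochemically in 50 mM phosphate buffer pH 7.8 with 13 mM L-methionine, 75 µM nitroblue tetrazolium, 100 µM EDTA and 2 µM riboflavin. Compound at 160 µM. 10 min at 25 °C under fluorescent light; dark controls. Read at 575 nm. Resveratrol as positive control; three independent experiments in triplicate.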
row,Structure (SMILES),Activity
1,N#Cc1ccc(-c2cc(-c3ccccc3)c3cc(Br)ccc3n2)cc1,Active
2,c1ccc(-c2cc(-c3ccccc3)c3c4c(ccc3n2)OCO4)cc1,Active
3,Oc1ccc(-c2cc(-c3ccccc3)c3cc(Br)ccc3n2)cc1,Active

# System: Candida albicans
# Experiment: Growth inhibition of Candida albicans ATCC 10231 at 62.5 ug/ml incubated for 48 hrs under dark condition by broth microdilution assay relative to amphotericin B
# Format: functional
# Conditions: ATCC 10231, 48 h, read-out: GI
# Summary of the method: as §3
row,Structure (SMILES),inhibition of growth at 62.5 µg/mL
1,N#Cc1ccc(-c2cc(-c3ccccc3)c3cc(Br)ccc3n2)cc1,2.54%
2,c1ccc(-c2cc(-c3ccccc3)c3c4c(ccc3n2)OCO4)cc1,8.77%
3,Oc1ccc(-c2cc(-c3ccccc3)c3cc(Br)ccc3n2)cc1,9.63%
